# Where two headings read alike, the source gives them in different places.
# Experiments:
# [1] = Urinary excretion of oral sugar probes; assay type: in vivo, human; settings: for Percent urinary excretion of oral sugar probe: healthy subjects, oral cocktail, mean ± SD/SE; for % Total (of 24 h urinary excretion) corrected for CrCl / % Total (cum) corrected for CrCl: normalized for CrCl; for % Total (of 24 h urinary excretion) / % Total (cumulative): not normalized; for Percent urinary excretion of oral sugar probe corrected for CrCl: percent excretion divided by creatinine clearance; for Percent urinary excretion of oral sugar probe corrected for CrCl / Sucralose/Lactulose Ratio / Lactulose/Mannitol Ratio: mean ± SE; for % Total (cum) corrected for CrCl / % Total (cumulative): cumulative first 12 h; for Range of tertile means of 24 h percent excretion of oral dose: data divided into 3 tertile groups, lowest to highest excretion
# [2] = ref [18], cited from earlier work
# [3] = assay type: in vivo, human; settings: 24 h
# How it was run: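 Age- and BMI-matched controls and patients fasted overnight and emptied their bladders. At 6 AM they took 2 g mannitol, 7.5 g lactulose and 40 g sucrose in 8 oz water, plus 1 g sucralose in 2 capsules. Fasting continued 2 h, with no "diet" foods or drinks from 48 h before through the test. Urine was pooled over 24 h and sugars were measured as alditol acetates by GC (DB-225MS). Results were expressed as % of oral dose and as the sucralose/lactulose ratio.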
# [4] = 12-24 hour, listed as sucralose
# [5] = 12-24 hour, listed as lactulose
Percent urinary excretion of oral sugar probe ([1]; 0-5 hour urine collection),% Total (of 24 h urinary excretion) corrected for CrCl ([1]; 0-5 hour),% Total (of 24 h urinary excretion) ([1]; 0-5 hour),Percent urinary excretion of oral sugar probe corrected for CrCl ([1]; 0-5 hour),Percent urinary excretion of oral sugar probe ([1]; 0-24 hour urine collection),% Total (of 24 h urinary excretion) corrected for CrCl ([1]; 0-24 hour),% Total (of 24 h urinary excretion) ([1]; 0-24 hour),Percent urinary excretion of oral sugar probe corrected for CrCl ([1]; 0-24 hour),Percent urinary excretion of oral sugar probe ([1]; 5-12 hour urine collection),% Total (of 24 h urinary excretion) corrected for CrCl ([1]; 5-12 hour),% Total (of 24 h urinary excretion) ([1]; 5-12 hour),Percent urinary excretion of oral sugar probe corrected for CrCl ([1]; 5-12 hour),Percent urinary excretion of oral sugar probe ([1]; 12-24 hour urine collection),% Total (of 24 h urinary excretion) corrected for CrCl ([1]; 12-24 hour),% Total (of 24 h urinary excretion) ([1]; 12-24 hour),Percent urinary excretion of oral sugar probe corrected for CrCl ([1]; 12-24 hour),% Total (cum) corrected for CrCl [1],% Total (cumulative) [1],Range of tertile means of 24 h percent excretion of oral dose [1],Structure (SMILES),also measured
15.6 ± 0.8%,52.9%,61.5%,0.18 ± 0.01,28.9 ± 1.3%,99%,100%,0.34 ± 0.029,6.03 ± 0.96%,22.6%,20%,0.077 ± 0.01,6.4 ± 1.3%,23.5%,18.5%,0.08 ± 0.016,75.5%,81.5%,,"OC[C@@H](O)[C@@H](O)[C@H](O)[C@H](O)CO [Mannitol, D-mannitol]","% Total (of 24 h urinary excretion) corrected for CrCl ([1]; 0-5 hour, listed as mannitol): 52.9%; % Total (of 24 h urinary excretion) ([1]; 0-5 hour, listed as mannitol): 61.5%; % Total (of 24 h urinary excretion) corrected for CrCl ([1]; 12-24 hour, listed as mannitol): 23.5%; % Total (of 24 h urinary excretion) ([1]; 12-24 hour, listed as mannitol): 18.5%"
0.5 ± 0.8%,33.3%,35.9%,0.005 ± 0.001,1.23 ± 0.14%,99.5%,100%,0.015 ± 0.002,0.51 ± 0.13%,38%,29.7%,0.0057 ± 0.001,0.3 ± 0.04%,28.2%,34.4%,0.004 ± 0.0006,71.3%,65.6%,0.4%-2.4%,"OC[C@H]1O[C@H](O[C@]2(CCl)O[C@H](CCl)[C@@H](O)[C@@H]2O)[C@H](O)[C@@H](O)[C@H]1Cl [Sucralose, 1,6-dichloro-1,6-dideoxy-β-D-fructofuranosyl-4-chloro-4-deoxy-α-D-glucopyranoside]","24 h mean urinary excretion sucralose value ([2]; Parkinson's disease patients (N=9), p ≤ 0.015 vs controls): 1.12 ± 0.1; 24 h mean urinary excretion sucralose value ([2]; healthy controls (N=10), BMI/age-matched): 0.58 ± 0.1; Sucralose/Lactulose Ratio ([1]; 0-5 hour urine): 0.53 ± 0.10; Sucralose/Lactulose Ratio ([1]; 0-5 hour urine, listed as sucralose): 0.53; % Total (of 24 h urinary excretion) corrected for CrCl ([1]; 0-5 hour, listed as sucralose): 33.3%; % Total (of 24 h urinary excretion) ([1]; 0-5 hour, listed as sucralose): 35.9%; Sucralose/Lactulose Ratio ([1]; 0-24 hour urine): 0.49 ± 0.08; Sucralose/Lactulose Ratio ([1]; 0-24 hour urine, listed as sucralose): 0.49; Sucralose/Lactulose Ratio ([1]; 5-12 hour urine): 0.54 ± 0.13; Sucralose/Lactulose Ratio ([1]; 5-12 hour urine, listed as sucralose): 0.54; Sucralose/Lactulose Ratio ([1]; 12-24 hour urine): 0.36 ± 0.06; Sucralose/Lactulose Ratio ([1]; 12-24 hour urine, listed as sucralose): 0.36; % Total (of 24 h urinary excretion) corrected for CrCl [1, 4]: 28.2%; % Total (of 24 h urinary excretion) [1, 4]: 34.4%; mean urinary excretion sucralose/lactulose ratio ([3]; Parkinson's disease patients (N=9), p ≤ 0.001 vs controls): 0.48 ± 0.1; mean urinary excretion sucralose/lactulose ratio ([3]; healthy controls (N=10)): 0.21± 0.1"
0.5 ± 0.15%,26.9%,29.6%,0.006 ± 0.0007,1.82 ± 0.17%,94.6%,100%,0.0223 ± 0.002,,26.9%,27.4%,0.006 ± 0.001,0.8 ± 0.7%,40.8%,43%,0.009 ± 0.0009,53.8%,57%,0.3%-0.6%,"OC[C@H]1O[C@@](CO)(O[C@H]2O[C@H](CO)[C@@H](O)[C@H](O)[C@H]2O)[C@@H](O)[C@@H]1O [Sucrose, α-D-glucopyranosyl-β-D-fructofuranoside]",
0.95 ± 0.6%,30%,29.3%,0.012 ± 0.001,3.11 ± 0.2%,100%,100%,0.04 ± 0.002,1.1 ± 0.19%,32.4%,26.8%,0.012 ± 0.002,1.4 ± 0.1%,40%,43.9%,0.016 ± 0.001,60%,56.1%,0.5%-1.7%,"OC[C@H]1O[C@@H](O[C@@H]2[C@@H](CO)O[C@](O)(CO)[C@H]2O)[C@H](O)[C@@H](O)[C@H]1O [Lactulose, 4-o-β-D-galactopyranosyl-D-fructofuranose]","Lactulose/Mannitol Ratio ([1]; 0-5 hour urine): 0.065 ± 0.05; Lactulose/Mannitol Ratio ([1]; 0-5 hour urine, listed as lactulose): .065; % Total (of 24 h urinary excretion) ([1]; 0-5 hour, listed as lactulose): 29.3%; Lactulose/Mannitol Ratio ([1]; 0-24 hour urine): 0.124 ± 0.010; Lactulose/Mannitol Ratio ([1]; 0-24 hour urine, listed as lactulose): 0.124; Lactulose/Mannitol Ratio ([1]; 5-12 hour urine): 0.25 ± 0.03; Lactulose/Mannitol Ratio ([1]; 5-12 hour urine, listed as lactulose): 0.25; Lactulose/Mannitol Ratio ([1]; 12-24 hour urine): 0.534 ± 0.11; Lactulose/Mannitol Ratio ([1]; 12-24 hour urine, listed as lactulose): 0.534; % Total (of 24 h urinary excretion) corrected for CrCl [1, 5]: 40%; % Total (of 24 h urinary excretion) [1, 5]: 43.9%; Variation of lactulose/mannitol (L/M) ratio over 24 h ([1]; across collection segments, peak in second 12 hours): more than 8 fold"
